Experimental data of several laboratories.
Cell line: ACHN
Observed: cell growth or viability

| SMILES | test | setting | measurement | value |
| --- | --- | --- | --- | --- |
| COc1ccc(C(=O)/C=C/c2ccccc2Br)cc1S(N)(=O)=O | SRB | 48 h | GI50 | 1800 nM |
| Cc1cc(C)n(C(=S)[S][Au][PH](CCCCCC[PH]([Au][S]C(=S)n2nc(C)cc2C)(c2ccccc2)c2ccccc2)(c2ccccc2)c2ccccc2)n1 |  |  | GI50 | 752 nM |
| COc1cc(-c2ccc(-c3ccc(C(=N)N)nc3)s2)cc(OC)c1OC |  |  | GI50 | 1730 nM |
| COc1cccc(Oc2ccccc2NC(=O)CNC(=O)c2cccc3ccccc23)c1 | SRB | 48 h | GI50 | 398 nM |
| CC1=CC(=O)C(C(C)C)=CC1=O | CCK-8 | 48 h | IC50 | 53000 nM |
| S=C([S][Au-][P+](CCCCCC[P+]([Au-][S]C(=S)n1cccn1)(c1ccccc1)c1ccccc1)(c1ccccc1)c1ccccc1)n1cccn1 |  |  | GI50 | 1450 nM |
| COc1ccc(-c2ccc(-c3ccc(C(=N)N)nc3)s2)cc1Cl |  |  | GI50 | 1770 nM |
| COc1ccc(C(=O)/C=C/c2cc3c(cc2Br)OCO3)cc1S(N)(=O)=O | SRB | 10 µM | inhibition | 123% |
